Converted amounts (≈) assume the structure as drawn.
Assays:
GluN1/GluN2A E790M = GluN1/GluN2A E790M (Rattus norvegicus, UniProt P35439+Q00959, E790M); assay: Two-electrode voltage-clamp recordings, Xenopus oocytes; format: cell-based; conditions: 100 μM glutamate + 3 μM glycine
GluN1/GluN2A L777A = GluN1/GluN2A L777A (Rattus norvegicus, UniProt P35439+Q00959, L777A); assay: as above; format: cell-based; conditions: 100 μM glutamate + 3 μM glycine
GluN1/GluN2A V783W = GluN1/GluN2A V783W (Rattus norvegicus, UniProt P35439+Q00959, V783W); assay: as above; format: cell-based; conditions: 100 μM glutamate + 3 μM glycine
GluN1/2A-(2D D1) = GluN1/2A-(2D D1) (Rattus norvegicus, UniProt P35439+Q00959, A414R/D421P/DELINS438-452SQLNRTHSPPPDAPRPE/E427G/E790M/G786D/I408V/I422A/K454R/K466R/K472G/L425I/M788I/N404Q/N432D/N490D/N491G/P770R/Q766H/Q774P/R469H/S407T/S468A/S538A/T426S/T433S/T474S/T793R/T797S/V409A/V430I/V471I/V489I/V501F/V506D/V509I/V521I/V783L); assay: as above; format: cell-based; conditions: 100 μM glutamate plus 30 μM glycine
GluN1/2A-(2D M1M2M3) = GluN1/2A-(2D M1M2M3) (Rattus norvegicus, UniProt P35439+Q00959, A555P/A572T/A593R/A604S/F553Y/F579L/F658Y/G610A/H595G/I567T/I571V/K590T/K623R/L565C/N587S/P597S/Q620E/S556A/S569V/S598T/S632L/V575I); assay: as above; format: cell-based; conditions: 100 μM glutamate plus 30 μM glycine; vs GluN1/GluN2A
GluN1/GluN2A [1] = biological target: T1, GluN1/GluN2A (Rattus norvegicus, UniProt P35439+Q00959); assay: as above; format: cell-based; conditions: for Schild slope / pA2 (Schild plot): 100 μM glutamate
GluN1/GluN2A [2] = biological target: T1, GluN1/GluN2A; assay: Whole-cell voltage-clamp recordings, HEK293 cells, rapid solution exchange; format: cell-based; conditions: for % fast / τfast / τslow: brief application (10 ms) of 1000 μM glycine
In short: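 HEK293 cells were plated on poly-D-lysine coverslips about 48 h ahead and calcium-phosphate cotransfected with GluN1, GluN2A and GFP (1:1:1). 200 μM D,L-APV and 200 μM 7-chlorokynurenic acid were added after transfection. Whole-cell recording was done about 24 h later at −60 mV and 23°C on lifted cells with piezo-driven theta-glass exchange.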

GluN1/GluN2A M788A = GluN1/GluN2A M788A (Rattus norvegicus, UniProt P35439+Q00959, M788A); assay: Two-electrode voltage-clamp recordings, Xenopus oocytes; format: cell-based; conditions: 100 μM glutamate + 3 μM glycine
GluN1/GluN2A E789A = GluN1/GluN2A E789A (Rattus norvegicus, UniProt P35439+Q00959, E789A); assay: as above; format: cell-based; conditions: 100 μM glutamate + 3 μM glycine
GluN1/GluN2A V783L = GluN1/GluN2A V783L (Rattus norvegicus, UniProt P35439+Q00959, V783L); assay: as above; format: cell-based
GluN1/2A-(2D S1) = GluN1/2A-(2D S1) (Rattus norvegicus, UniProt P35439+Q00959, A414R/D421P/DELINS438-452SQLNRTHSPPPDAPRPE/E427G/I408V/I422A/K454R/K466R/K472G/L425I/N404Q/N432D/N490D/N491G/R469H/S407T/S468A/S538A/T426S/T433S/T474S/V409A/V430I/V471I/V489I/V501F/V506D/V509I/V521I); assay: Two-electrode voltage-clamp recordings, Xenopus oocytes; format: cell-based; conditions: 100 μM glutamate + 3 μM glycine
In short: (§1)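 cRNA from linearized constructs injected into female Xenopus laevis oocytes. Two-electrode voltage clamp done 3–4 d later at 23°C, holding at −40 mV, in 90 NaCl, 1 KCl, 10 HEPES, 0.5 BaCl₂, 0.01 EDTA (mM), pH 7.4. […] Max inhibition is (control − residual at saturating compound)/control.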

GluN1/2A-ΔATD = GluN1/2A-ΔATD (Rattus norvegicus, UniProt P35439+Q00959); assay: Two-electrode voltage-clamp recordings, Xenopus oocytes; format: cell-based; conditions: 100 μM glutamate plus 30 μM glycine; vs GluN1/GluN2A
[3] = Maximum solubility in extracellular oocyte recording solution; format: physicochemical; conditions: aqueous buffer
GluN1/2D-(2A S2) = GluN1/2D-(2A S2) (Rattus norvegicus, UniProt P35439+Q62645, A747T/D725Y/D811G/E700D/E740D/H791Q/I813M/K706R/K717R/K766R/K779Y/L705F/L808V/M763K/M815E/P736R/P799Q/Q699H/Q701Y/Q744S/R693K/R737G/R765G/R795P/R818T/S688T/S721N/S728Q/S822T/T686Q/T743V/T783S/V731T/V780I/Y702S/Y733F); assay: Two-electrode voltage-clamp recordings, Xenopus oocytes; format: cell-based; conditions: 100 μM glutamate + 3 μM glycine
In short: as §1

[4] = 100 μM glutamate + 1 μM glycine
[5] = 100 μM glutamate + 30 μM glycine
[6] = 50 μM glutamate, antagonist 0.1 μM
[7] = 50 μM glutamate, antagonist 0.3 μM
[8] = 50 μM glutamate, antagonist 1 μM

Which “TCN-201 activity Max. % inhibition” value (GluN1/GluN2A E790M) does the source give for `O=C(NNC(=O)c1ccc(CNS(=O)(=O)c2ccc(F)c(Cl)c2)cc1)c1ccccc1` [TCN-201, 3-chloro-4-fluoro-N-[(4-[(2-(phenylcarbonyl)hydrazino)carbonyl]phenyl)methyl]-benzenesulfonamide] here?
Its value is 90 ± 3%.

What about the “TCN-201 activity nH” value (GluN1/GluN2A E790M) of the same compound?
The value was 1.4.

And the “TCN-201 activity Max. % inhibition” value (GluN1/GluN2A L777A)?
The value was 98 ± 1%.

And the “TCN-201 activity nH” value (GluN1/GluN2A L777A)?
Its value is 1.2.

And the “TCN-201 activity Max. % inhibition” value (GluN1/GluN2A V783W)?
The value was 95 ± 2%.

And the “TCN-201 activity nH” value (GluN1/GluN2A V783W)?
The value was 1.0.

What about the “Inhibition by 3 μM TCN-201” value (GluN1/2A-(2D D1)) of the same compound?
The value was “eliminated TCN-201 inhibition”.

What about the “Inhibition by 3 μM TCN-201” value (GluN1/2A-(2D M1M2M3)) of the same compound?
The value was “did not reduce inhibition”.

And the “TCN-201 activity Max. % inhibition” value (GluN1/GluN2A [1]; [4])?
The value was 100 ± 1%.

And the “TCN-201 activity nH” value (GluN1/GluN2A [1]; [4])?
The value was 1.2.

And the “TCN-201 activity nH” value (GluN1/GluN2A [1]; 100 μM glutamate + 3 μM glycine)?
The value was 1.5.

What about the “TCN-201 activity Max. % inhibition” value (GluN1/GluN2A [1]; [5]) of the same compound?
Its value is 73 ± 2%.

What about the “TCN-201 activity nH” value (GluN1/GluN2A [1]; [5]) of the same compound?
The value was 2.2.

And the Schild slope (GluN1/GluN2A [1]; agonist D-cycloserine)?
The Schild slope was 0.90.

What about the “pA2 (Schild plot)” value (GluN1/GluN2A [1]; agonist D-cycloserine) of the same compound?
Its value is 7.39.

What about the Schild slope (GluN1/GluN2A [1]; agonist D-serine) of the same compound?
Its Schild slope is 0.79.

And the “pA2 (Schild plot)” value (GluN1/GluN2A [1]; agonist D-serine)?
The value was 7.39.

And the Schild slope (GluN1/GluN2A [1]; agonist glycine)?
The Schild slope was 0.87.

What about the “allosteric constant α” value (GluN1/GluN2A [1]; global nonlinear regression of glycine concentration-response data) of the same compound?
Its value is 0.0025.

What about the “Maximal increase in glycine EC50 (1/α)” value (GluN1/GluN2A [1]; implied by α = 0.0025) of the same compound?
Its value is 400 fold.

What about the τinhibition (GluN1/GluN2A [2]; 3 μM TCN-201 in the presence of both glutamate (50 μM) and glycine (10 μM)) of the same compound?
Its τinhibition is 3.4 ± 0.2 s.

What about the “τinhibition (time constant for TCN-201 binding)” value (GluN1/GluN2A [2]; 3 μM TCN-201 pre-incubated in the absence of any agonists) of the same compound?
The value was 3.5 ± 0.3 s.

And the τinhibition (GluN1/GluN2A [2]; 3 μM TCN-201 pre-incubated with glutamate alone (50 μM))?
Its τinhibition is 1.1 ± 0.1 s.

And the “TCN-201 binding / τinhibition” value (GluN1/GluN2A [2]; 3 μM TCN-201 pre-incubated with glycine alone (10 μM))?
The value was “Minimal binding”.

What about the “τweighted for glycine deactivation” value (GluN1/GluN2A [2]; brief (10 ms) 1 mM glycine, 50 μM glutamate, 1 μM TCN-201) of the same compound?
Its value is 27 ± 2 ms.

What about the “% fast” value (GluN1/GluN2A [2]; [6]) of the same compound?
Its value is 74 ± 2%.

And the τfast (GluN1/GluN2A [2]; [6])?
Its τfast is 20 ± 1 ms.

And the τslow (GluN1/GluN2A [2]; [6])?
The τslow was 131 ± 7 ms.

And the “% fast” value (GluN1/GluN2A [2]; [7])?
The value was 82 ± 1%.

And the τfast (GluN1/GluN2A [2]; [7])?
Its τfast is 18 ± 1 ms.

And the τslow (GluN1/GluN2A [2]; [7])?
Its τslow is 123 ± 11 ms.

And the “% fast” value (GluN1/GluN2A [2]; [8])?
The value was 89 ± 2%.

And the τfast (GluN1/GluN2A [2]; [8])?
The τfast was 16 ± 2 ms.

What about the τslow (GluN1/GluN2A [2]; [8]) of the same compound?
The τslow was 116 ± 19 ms.

What about the “τweighted for glycine deactivation vs absence of TCN-201” value (GluN1/GluN2A [2]; long (5 seconds) 1 mM glycine, 50 μM glutamate) of the same compound?
Its value is “no significant difference”.

What about the “deactivation time constant, mono-exponential fit (τslow)” value (GluN1/GluN2A [2]; long application (5 seconds) of 1000 μM glycine, 50 μM glutamate, antagonist 0.3 μM) of the same compound?
The value was 124 ± 12 ms.

And the “TCN-201 activity Max. % inhibition” value (GluN1/GluN2A M788A)?
Its value is 90 ± 3%.

What about the “TCN-201 activity nH” value (GluN1/GluN2A M788A) of the same compound?
The value was 1.4.

What about the “TCN-201 activity Max. % inhibition” value (GluN1/GluN2A E789A) of the same compound?
The value was 96 ± 1%.

And the “TCN-201 activity nH” value (GluN1/GluN2A E789A)?
Its value is 1.4.

What about the Kb (GluN1/GluN2A V783L) of the same compound?
The Kb was 2140 nM.

What about the “TCN-201 activity IC50” value (GluN1/2A-(2D S1)) of the same compound?
The value was “did not affect TCN-201 sensitivity”.

What about the “TCN-201 activity Max. % inhibition” value (GluN1/2A-(2D S1)) of the same compound?
Its value is 97 ± 1%.

And the “TCN-201 activity nH” value (GluN1/2A-(2D S1))?
Its value is 1.5.

What about the “Inhibition by 3 μM TCN-201” value (GluN1/2A-ΔATD) of the same compound?
The value was “did not reduce inhibition”.

And the solubility [3]?
The solubility was 18 µM (≈ 8.31 µg/mL).

And the “TCN-201 activity Max. % inhibition” value (GluN1/2D-(2A S2))?
The value was 91 ± 4%.

And the “TCN-201 activity nH” value (GluN1/2D-(2A S2))?
Its value is 2.1.

— PMC3355950 (The Journal of Neuroscience, 2012)
